Two molecules from ChEMBL document CHEMBL1221386, “Synthesis and pharmacological evaluation of 3-aryl-3-azolylpropan-1-amines as selective triple serotonin/norepinephrine/dopamine reuptake inhibitors” (Bioorg Med Chem Lett, 2010) can be followed below.

SMILES strings stand for the structures.

The inhibition in vivo is the percentage by which the read-out fell short of the control. As usually defined, the ED50 is the dose at which the effect has come halfway, by size or by number of responders.

Test [1] has as its system Mus musculus. Description: Antidepressant activity in mouse assessed as change in locomotion at 30 mg/kg, po. Type of test: functional.
Test [2] concerns Mus musculus. Description: Antidepressant activity in mouse assessed as reduction of mobility time at 5 mg/kg, po by tail suspension test. Type of test: functional. Also on record: scale not given: the % may be the effect or the level left. A digest of the protocol:
(§1)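 Mouse tail suspension test with oral dose–response. Read-out is immobility time, reported as % reduction of immobility. Minimal effective dose is the lowest dose giving p <0.05. Doses are in mg/kg.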

In test [3] the test system is Mus musculus. Description: Antidepressant activity in mouse assessed as change in locomotion at 60 mg/kg, po. The class given is functional.
Test [4] has as its system Mus musculus. Description: Analgesic activity in mouse assessed as reduction of acetic acid-induced writhing at 30 mg/kg.
Test [5] concerns Mus musculus. Description: Antidepressant activity in po dosed mouse assessed as reduction of mobility time by forced swimming test. Type of test: functional. As to conditions: for minimal effective dose: read-out: MED. In outline:
(§2)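 Mouse forced swimming test with oral dosing. Read-out is immobility time, expressed as % reduction of immobility. Minimal effective dose is the lowest dose with p <0.05. ED50 is given with 95% confidence limits. Doses are in mg/kg.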

Test [6] concerns Mus musculus. Kind of test: Antidepressant activity in mouse assessed as reduction of mobility time by forced swimming test at 10 mg/kg, po. Type of test: functional. Also on record: scale not given: the % may be the effect or the level left. In outline:
as §2

Test [7] concerns Mus musculus. Description: Anxiolytic activity in mouse assessed as inhibition of marble buried at 30 mg/kg, ip by marble burying test. Type of test: functional. The note with it: route intraperitoneal.
For test [8], the system named is Mus musculus. Kind of test: Antidepressant activity in po dosed mouse assessed as reduction of mobility time by tail suspension test. Type of test: functional. The note with it: read-out: MED. A digest of the protocol:
as §1

Test [9] has as its system Mus musculus. Description: Potentiation of […]-induced serotonin syndrome like behavior in po dosed mouse. The note with it: read-out: MED. The class given is functional. In outline: (§3)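 Mice, oral dosing. For serotonin potentiation, 5-hydroxytryptophan (5-HTP, serotonin precursor) is given to induce serotonin syndrome-like head twitch/stereotypy counts. Response is expressed as % potentiation relative to control group (0%). Minimal effective dose is the lowest dose reaching p <0.05. Doses are in mg/kg.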

The subject of test [10] is Mus musculus. Kind of test: Potentiation of […]-induced serotonin syndrome like behavior in mouse at 30 mg/kg, po. The class given is functional. In outline: as §3
In test [11] the test system is Mus musculus. Description: Antidepressant activity in mouse assessed as change in locomotion at 90 mg/kg, po. Type of test: functional.
The test system of test [12] is Mus musculus. Kind of test: Antidepressant activity in mouse assessed as reduction of mobility time by forced swimming test at 30 mg/kg, ip. As to conditions: route intraperitoneal. Also noted: scale not given: the % may be the effect or the level left.
Test [13] deals with Mus musculus. Kind of test: Potentiation of […]-induced serotonin syndrome like behavior in mouse at 10 mg/kg, po. The class given is functional. A digest of the protocol:
as §3

The subject of test [14] is Mus musculus. Description: Antidepressant activity in mouse assessed as reduction of mobility time at 7 mg/kg, po by tail suspension test. The class given is functional. Also on record: scale not given: the % may be the effect or the level left. A digest of the protocol:
as §1

With `Clc1ccc([C@]23CNC[C@H]2C3)cc1Cl` [AMITIFADINE], the Activity in test [1] is 150%; in test [2], 33.2%; in test [3] it was 131%; in [6] it was 18%; in test [10], 54%; in test [11], 148%. In addition, the inhibition in vivo at 30 mg/kg came out at 93.7% in test [4] and 99.1% in test [7]. Further, the ED50 in [5] worked out at 30.1 mg/kg. The values for the minimal effective dose in [5], in test [8] and in test [9] were 50 mg/kg, 5 mg/kg and 30 mg/kg, respectively.
Turning to `COc1ccc(C(CN(C)C)C2(O)CCCCC2)cc1` (stereo not drawn) [VENLAFAXINE], the Activity in [1] came to 119%; in test [3], 139%; in test [12], 35.2%; in test [13], 129%; in [14], 56.3%. In addition, the inhibition in vivo at 30 mg/kg was 70.2% in [4] and 82.3% in test [7]. For the same molecule, the ED50 in test [5] is 38.4 mg/kg. Also, the minimal effective dose in test [5] was 30 mg/kg; in test [8] it was 7 mg/kg; in test [9], 10 mg/kg.
